Results as given in article PMC3517154 (ChemMedChem, 2011).

Legend:
PPARγ = target: T1, PPARγ (Homo sapiens, UniProt P37231); test: Cell-based PPARγ transactivation assay; settings: for Maximal efficacy: compared to the reference full agonist (2, MRL20); for EC50: read-out: Cell-based EC50, Cos-1 cells, 3xPPRE luciferase reporter, full-length PPARγ, 24 h, dose-response
T1 sequence (P37231 1-505): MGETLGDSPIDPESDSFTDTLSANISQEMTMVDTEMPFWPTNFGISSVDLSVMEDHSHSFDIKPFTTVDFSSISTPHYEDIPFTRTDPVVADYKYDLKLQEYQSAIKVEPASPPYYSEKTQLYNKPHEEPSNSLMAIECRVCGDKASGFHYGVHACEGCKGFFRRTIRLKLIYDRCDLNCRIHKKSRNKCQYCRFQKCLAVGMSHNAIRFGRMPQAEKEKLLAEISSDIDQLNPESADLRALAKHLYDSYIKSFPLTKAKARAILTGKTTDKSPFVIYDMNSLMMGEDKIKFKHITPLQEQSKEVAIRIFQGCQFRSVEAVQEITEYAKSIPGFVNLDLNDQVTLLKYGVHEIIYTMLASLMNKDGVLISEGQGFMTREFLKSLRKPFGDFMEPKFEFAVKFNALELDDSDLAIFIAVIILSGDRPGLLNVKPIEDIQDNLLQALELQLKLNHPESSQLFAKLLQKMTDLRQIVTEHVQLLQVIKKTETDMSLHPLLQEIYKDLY
Method in brief: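 Cos-1 cells, trypsinized, bulk reverse-transfected 24 h (FuGene6, lipid:DNA 3:1; DMEM + 10% FBS) with 1.5 μg 3xPPRE luciferase reporter plus 1.5 μg full-length PPARγ (pSport6). Replated at 10,000 cells/well, 4 h at 37°C, 5% CO2. Ten-point serial dilution, 5 μM – 200 pM, in triplicate, then 24 h. One-step luciferase reagent, luminescence read. Activity taken as fold over DMSO. Partial and full agonist controls, DMSO negative. EC50 from curve fit.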

PPARγ LBD = target: T2, PPARγ LBD (Homo sapiens, UniProt P37231); test: Fluorescence polarization; type: binding; settings: read-out: FP Assay IC50; recombinant PPARγ LBD, 5 nM Fluoromone Green ligand, 25°C, 2 hours
T2 sequence (P37231 238-503 limits assumed): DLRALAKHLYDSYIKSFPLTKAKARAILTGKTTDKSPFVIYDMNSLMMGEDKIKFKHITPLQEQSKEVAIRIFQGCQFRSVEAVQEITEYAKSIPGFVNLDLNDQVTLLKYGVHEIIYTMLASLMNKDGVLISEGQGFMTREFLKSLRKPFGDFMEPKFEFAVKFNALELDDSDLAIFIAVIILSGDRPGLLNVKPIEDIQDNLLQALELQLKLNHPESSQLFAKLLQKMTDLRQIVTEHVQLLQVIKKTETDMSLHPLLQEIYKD
Method in brief: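 Competitive FP binding run per kit instructions. 20 ng recombinant PPARγ LBD plus 5 nM Fluoromone Green probe, mixed with an equal volume of screening buffer holding DMSO or test compound. Incubated 2 h at 25°C. Polarization read at 485 nm excitation and 535 nm emission. Rosiglitazone used as positive competitor. IC50 from dose-response curve fit.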

| Maximal efficacy (PPARγ) [%] | EC50 (PPARγ) [nM] | IC50 (PPARγ LBD) [nM] | SMILES |
| --- | --- | --- | --- |
| 37.04 | 1200 | 3000 | CCOc1ccc2nc(N3C(=O)C(O)=C(C(=O)c4ccco4)C3c3ccco3)sc2c1 (stereo not drawn) [Compound 6] |
| 41.14 | 5000 | 5000 | COc1ccc2nc(N3C(=O)C(O)=C(C(=O)c4ccco4)C3c3ccc(C)o3)sc2c1 (stereo not drawn) [Compound 7] |
| 45.76 | 18000 | 22000 | Cc1ccc2nc(N3C(=O)C(O)=C(C(=O)c4ccc(C)o4)C3c3ccco3)sc2c1 (stereo not drawn) [Compound 8] |

Continued, compound first:

| SMILES | Maximal efficacy (PPARγ) [%] | EC50 (PPARγ) [nM] | IC50 (PPARγ LBD) [nM] |
| --- | --- | --- | --- |
| COc1ccc(-c2nn(-c3ccccc3)cc2/C=C2/SC(=S)N(CCC(=O)O)C2=O)c(C)c1 [Compound 3] | 44.41 | 283 | 152 |
| CCn1cnc2c1c(=O)n(Cc1cccc([N+](=O)[O-])c1)c(=O)n2Cc1ccccc1 [Compound 4] | 64.11 | 181 | 173 |
| CC(=O)N1N=C(c2ccccc2)CC1c1cn(Cc2ccccc2)c2ccccc12 (stereo not drawn) [Compound 5] | 44.71 | 1200 | 2000 |
